According to ChEMBL document CHEMBL1149431 (Bioorg Med Chem Lett, 2006):
Activity calls are given as the source filed them. The rule behind the calls is not given here.

Assays:
[1] = target: Sodium-dependent noradrenaline transporter (Homo sapiens, UniProt P23975); assay: Inhibition of reuptake of Norepinephrine
[2] = Metabolic stability by incubation with human hepatocytes; format: ADME, cell-based, Liver, Hepatocyte
Procedure, shortened: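 Compounds at 23 µM incubated separately with pooled (n = 2) cryopreserved human hepatocytes (2 million cells/mL) in phenol-red-free Waymouth's medium with FBS 4.5%, insulin, glutamine 3.6 mM, pyruvate 4.5 mM, dexamethasone 0.9 µM; 1% methanol. Samples at 0, 180, 360 min quenched in acetonitrile, protein spun off. Half-life from parent disappearance.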

[3] = Metabolic stability by incubation with human liver microsomes; format: ADME, Microsome
Procedure, shortened: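 Human liver microsomes (4 mg protein/mL) incubated with compound at 23 µM, 37 ± 1 °C, in 50 mM potassium phosphate pH 7.4 with 3 mM MgCl2 and 1 mM EDTA. Sampled at 0, 90 and 180 min; half-life calculated from loss of parent compound.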

Rattus norvegicus [4] = assay: Effect on latency in tail flick in rat after 1,2,4 and 8 hrs of administration of 50 mg/kg, ip; format: functional, organism-based; design: dose 50 mg/kg
Procedure, shortened: (§1)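 Rat tail-flick model; single intraperitoneal dose of 50 mg/kg, with 5 mg/kg ip morphine and saline as controls. Tail-flick latency (s) read at 1, 2, 4 and 8 h after dosing. n = 9–10 per group; significance vs control by Dunnett's test (p<0.05, p<0.01).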

Rattus norvegicus [5] = assay: Effect on latency in tail flick in rat after 1 and 2 hrs of administration of 50 mg/kg, ip; format: functional, organism-based; design: dose 50 mg/kg; details: tested as the 2H-labelled form; procedure, shortened: as §1

Sodium-dependent noradrenaline transporter, sequence (P23975 whole entry): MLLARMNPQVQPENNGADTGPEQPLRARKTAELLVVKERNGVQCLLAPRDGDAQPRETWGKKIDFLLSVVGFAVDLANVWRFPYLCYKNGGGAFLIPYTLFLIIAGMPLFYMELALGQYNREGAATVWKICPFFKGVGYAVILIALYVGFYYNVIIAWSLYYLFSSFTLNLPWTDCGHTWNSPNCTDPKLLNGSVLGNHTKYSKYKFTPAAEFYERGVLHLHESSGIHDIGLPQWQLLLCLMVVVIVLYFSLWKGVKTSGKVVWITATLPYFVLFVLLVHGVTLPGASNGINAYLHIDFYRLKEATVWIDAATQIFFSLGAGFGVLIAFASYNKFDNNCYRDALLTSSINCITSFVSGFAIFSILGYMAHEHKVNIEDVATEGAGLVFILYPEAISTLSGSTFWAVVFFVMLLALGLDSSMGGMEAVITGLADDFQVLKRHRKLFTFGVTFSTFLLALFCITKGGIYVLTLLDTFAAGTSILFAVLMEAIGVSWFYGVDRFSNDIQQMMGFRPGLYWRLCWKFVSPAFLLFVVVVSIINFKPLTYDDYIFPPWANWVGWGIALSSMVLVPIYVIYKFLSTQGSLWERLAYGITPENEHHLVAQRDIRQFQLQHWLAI

Row | SMILES | IC50 [1] [µM] | half-life [2] [h] | half-life [3] [h] | Activity (Rattus norvegicus [4]) | Activity (Rattus norvegicus [4]; tested as the 2H-labelled form) | Activity (Rattus norvegicus [5])
1 | [2H]C([2H])([2H])Oc1cccc([C@@]2(O)CCCC[C@@H]2CN(C([2H])([2H])[2H])C([2H])([2H])[2H])c1 | 2 | 60.2 | 120 | – | – | –
2 | [2H]C([2H])([2H])N(C[C@H]1CCCC[C@]1(O)c1cccc(O)c1)C([2H])([2H])[2H] | 6.7 | 27.5 | 12.4 | – | – | –
3 | CN(C)C[C@H]1CCCC[C@]1(O)c1cccc(O)c1 [O-DESMETHYL TRAMADOL] | > 10 | 26 | 47 | – | – | –
4 | [2H]C([2H])([2H])Oc1cccc([C@@]2(O)CCCC[C@@H]2CN(C)C)c1 | 3.6 | 22.2 | 12.4 | – | – | –
5 | COc1cccc([C@@]2(O)CCCC[C@@H]2CN(C)C)c1 [TRAMADOL] | 0.79 | 16.1 | 12.3 | Active | Active | Active
6 | [2H]C([2H])([2H])N(C[C@H]1CCCC[C@]1(O)c1cccc(OC)c1)C([2H])([2H])[2H] | 3.2 | 14.2 | 9.12 | – | – | –
